Reference: ChEMBL document CHEMBL1155655 (2000)
Values after ≈ are worked out from the molar mass of the structure shown. Active and inactive are the calls of the source. No cut-off for these calls is given here.

Legend:
Leishmania major = assay: Antileishmanial activity against promastigotes of Leishmania major LV39 infected in C57BL/10ScSn mouse bone marrow-derived macrophages; assay type: functional, organism-based
How it was run: (§1)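 Promastigotes of L. donovani LV9, L. infantum D.SCH (isolated 1995 from an infant visceral leishmaniasis case), L. enriettii and L. major LV39, grown at 25 °C, 5% CO2, humidified, and passaged every 3-4 days. Stocks were kept by animal passage (not L. infantum) and cryopreserved in liquid nitrogen.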

Leishmania infantum = assay: Antileishmanial activity against promastigotes of Leishmania infantum D.SCH infected in C57BL/10ScSn mouse bone marrow-derived macrophages; assay type: functional, organism-based; how it was run: as §1
Leishmania enriettii = assay: Antileishmanial activity against promastigotes of Leishmania enriettii infected in C57BL/10ScSn mouse bone marrow-derived macrophages; assay type: functional; details: read-out: ED50
Leishmania donovani [1] = assay: Antileishmanial activity against intracellular Leishmania donovani LV9 infected in C57BL/10ScSn mouse bone marrow-derived macrophages; assay type: functional; details: LV9, read-out: ED50
Leishmania donovani [2] = assay: Antileishmanial activity against extracellular Leishmania donovani LV9 infected in C57BL/10ScSn mouse bone marrow-derived macrophages; assay type: functional; details: LV9, read-out: ED50
[3] = Cytotoxicity against C57BL/10ScSn mouse bone marrow-derived macrophages; assay type: cell-based, Macrophage
KB = assay: Cytotoxicity against human KB cells; assay type: functional, cell-based
SK-MEL-30 = assay: Cytotoxicity against human SK-MEL-30 cells; assay type: functional, cell-based
A549 = assay: Cytotoxicity against human A549 cells; assay type: functional, cell-based
MCF7 = assay: Cytotoxicity against human MCF7 cells; assay type: functional, cell-based
Toxicity in brine shrimp = assay type: organism-based; details: artemia, in vivo

Structure (SMILES)	EC50 (KB; kb) [µg/mL]	EC50 (SK-MEL-30; sk-mel-30) [µg/mL]	EC50 (A549; a549) [µg/mL]	EC50 (MCF7; mcf7) [µg/mL]	EC50 (KB; Homo sapiens, KB) [µg/mL]	EC50 (SK-MEL-30; Homo sapiens, SK-MEL-30) [µg/mL]	EC50 (A549; Homo sapiens, A549) [µg/mL]	EC50 (MCF7; Homo sapiens, MCF7) [µg/mL]	further results
C=C[C@]1(C)CC[C@]2(C)[C@@H](C1)C(=O)[C@@H](O)[C@@H]1[C@]3(C)CCC[C@@]12OC3=O	–	–	–	–	–	–	–	–	Activity (Leishmania major): inactive; Activity (Leishmania infantum): inactive; EC50 (Leishmania enriettii): > 50 µg/mL; EC50 (Leishmania donovani [1]): 37.2 µg/mL (≈ 112 µM); EC50 (Leishmania donovani [2]): 10.3 µg/mL (≈ 31 µM); CC50 [3]: 19.5 µg/mL (≈ 58.7 µM)
C/C=C\C(=O)O[C@@H]1[C@@H](O)[C@H]2O[C@@H]3C=C(C)CC[C@]3(C)[C@]1(C)[C@]21CO1 [8-DIHYDROTRICHOTHECINOL A]	0.1 (≈ 0.299 µM)	0.11 (≈ 0.329 µM)	0.11 (≈ 0.329 µM)	0.11 (≈ 0.329 µM)	–	–	–	–	–
CC(=O)OC[C@]12O[C@]34C=C(C)C(=O)C[C@]3(C)[C@@]1(C)[C@H](O)C[C@H]2O4 [13-ACETOXYLOUKACINOL A]	–	–	–	–	13.6 (≈ 42.2 µM)	18 (≈ 55.8 µM)	26.6 (≈ 82.5 µM)	15.9 (≈ 49.3 µM)	–
CC1=C[C@]23O[C@@H]4C[C@@H](O)[C@](C)([C@@]2(C)CC1=O)[C@]4(CO)O3 [LOUKACINOL A]	–	–	–	–	13.9 (≈ 49.6 µM)	16.4 (≈ 58.5 µM)	21.4 (≈ 76.3 µM)	15.8 (≈ 56.4 µM)	–
CC1=C[C@]23O[C@@H]4CC[C@](C)([C@@]2(C)CC1=O)[C@]4(CO)O3 [LOUKACINOL B]	–	–	–	–	11.8 (≈ 44.6 µM)	13.6 (≈ 51.5 µM)	15.2 (≈ 57.5 µM)	13.3 (≈ 50.3 µM)	–
C/C=C\C(=O)O[C@@H]1[C@@H](O)[C@H]2O[C@@H]3C=C(C)C(=O)C[C@]3(C)[C@]1(C)[C@]21CO1 [TRICHOTHECINOL A]	0.014 (≈ 0.0402 µM)	0.013 (≈ 0.0373 µM)	0.021 (≈ 0.0603 µM)	0.014 (≈ 0.0402 µM)	–	–	–	–	LC50 (Toxicity in brine shrimp): 0.52 µg/mL (≈ 1.49 µM)
C/C=C\C(=O)O[C@@H]1C[C@H]2O[C@@H]3C=C(C)C(=O)C[C@]3(C)[C@]1(C)[C@]21CO1 [TRICHOTHECIN]	35 (≈ 105 µM)	14 (≈ 42.1 µM)	16 (≈ 48.1 µM)	19 (≈ 57.2 µM)	–	–	–	–	LC50 (Toxicity in brine shrimp): 2.2 µg/mL (≈ 6.62 µM)
CC1=C[C@H]2O[C@@H]3C[C@@H](O)[C@](C)([C@@]2(C)CC1=O)[C@]31CO1 [TRICHOTHECOLONE]	10.6 (≈ 40.1 µM)	8.6 (≈ 32.5 µM)	7.1 (≈ 26.9 µM)	10.6 (≈ 40.1 µM)	–	–	–	–	–
